DNP = 2,4-dinitrophenyl quencher group; MCA = fluorogenic coumarin group
Columns and labels:
Taspase1 [1] = biological target: T1, Taspase1 (Homo sapiens, UniProt Q9H6P5); experiment: In vitro cleavage of radiolabeled p75MLL reporter by recombinant Taspase1; type: biochemical; conditions: for activity against Taspase1 (cleavage of p75MLL): in vitro cleavage assay
T1 sequence (Q9H6P5 1-233 limits assumed): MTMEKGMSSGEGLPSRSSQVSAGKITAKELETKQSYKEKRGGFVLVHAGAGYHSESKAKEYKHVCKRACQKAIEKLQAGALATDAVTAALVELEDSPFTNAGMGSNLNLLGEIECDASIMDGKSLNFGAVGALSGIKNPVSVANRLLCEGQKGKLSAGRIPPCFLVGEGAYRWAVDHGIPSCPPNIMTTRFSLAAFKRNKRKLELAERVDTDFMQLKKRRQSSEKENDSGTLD
T1 sequence (Q9H6P5 234-420 limits assumed): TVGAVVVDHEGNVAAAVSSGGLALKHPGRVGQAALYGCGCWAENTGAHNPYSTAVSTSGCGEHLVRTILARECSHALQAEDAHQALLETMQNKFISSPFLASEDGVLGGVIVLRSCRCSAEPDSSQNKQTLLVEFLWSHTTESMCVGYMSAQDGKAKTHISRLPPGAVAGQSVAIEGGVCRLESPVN

Taspase1 [2] = biological target: T1, Taspase1; experiment: FRET-based Taspase1 cleavage assay with FRPR reporter; type: biochemical
MMTV-neu breast cancers = experiment: MMTV-neu mouse breast cancer model; type: in vivo; conditions: every other day, 5 intravenous injections
U251 cells = experiment: Growth inhibition of NCI60 brain tumor cell lines; type: cell-based, human; conditions: NCI DTP GI50 data confirmed by MTT, 2 days
MMTV-wnt breast cancers = experiment: MMTV-wnt mouse breast cancer model; type: in vivo; conditions: every other day, 5 intravenous injections
[3] = In vivo toxicity profile after short term tail vein injections; parameters: species or system mouse
U251 xenograft = experiment: U251 brain tumor xenograft, bioluminescent imaging; type: in vivo, mouse; conditions: treated on days 0, 2 and 4; compared to vehicle
In short: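 U251 cells stably expressing firefly luciferase were implanted subcutaneously into the flanks of male NOD-scid IL2Rγ−/− mice aged 6–8 weeks on day −1. Test compound was given at indicated doses on days 0, 2 and 4. Tumor mass was followed by bioluminescence imaging, normalized to 1 at day 0. Mean ± SD of 4 tumors per arm.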

Caspase8 = Caspase8 (Homo sapiens, UniProt Q14790); experiment: Caspase8-p22Bid in vitro cleavage assay; type: biochemical; conditions: 1 mM compound, 250 ng rCaspase8
[4] = test system: Taspase1−/−;Taspase1 MEFs; experiment: MTT relative cell number in SV40-transformed MEFs; type: cell-based, mouse; conditions: 1uM, 2 days
autotaxin = conditions: cited from earlier work
[5] = biological target: T2, Taspase1 precursor (p50T1α-β) (Homo sapiens, UniProt Q9H6P5); experiment: Intramolecular autoproteolysis of radiolabeled Taspase1 precursor p50T1α-β; type: biochemical; conditions: increasing amounts, 6 hours at 30°C
T2 sequence (Q9H6P5 1-420): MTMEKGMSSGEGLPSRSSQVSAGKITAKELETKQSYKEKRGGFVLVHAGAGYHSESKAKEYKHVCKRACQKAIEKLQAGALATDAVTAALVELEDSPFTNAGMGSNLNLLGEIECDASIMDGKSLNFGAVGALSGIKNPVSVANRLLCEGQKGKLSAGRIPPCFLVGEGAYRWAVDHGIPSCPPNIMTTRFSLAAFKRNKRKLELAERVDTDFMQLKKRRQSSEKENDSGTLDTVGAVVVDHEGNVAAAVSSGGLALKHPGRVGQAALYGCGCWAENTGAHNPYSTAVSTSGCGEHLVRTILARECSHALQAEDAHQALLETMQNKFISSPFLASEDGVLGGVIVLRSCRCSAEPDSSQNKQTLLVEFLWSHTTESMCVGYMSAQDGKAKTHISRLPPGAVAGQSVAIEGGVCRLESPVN
In short: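 Radiolabeled 50 kD Taspase1 precursor (p50T1α-β, 0.5 μl) incubated in cleavage buffer at 30°C for 6 hours with indicated concentrations of test compound. Maturation is scored as autoproteolytic conversion to the 28 kD α and 22 kD β subunits.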

[6] = short term tail vein injections

Sequence of Caspase8 (Q14790 217-374 limits assumed, species assumed): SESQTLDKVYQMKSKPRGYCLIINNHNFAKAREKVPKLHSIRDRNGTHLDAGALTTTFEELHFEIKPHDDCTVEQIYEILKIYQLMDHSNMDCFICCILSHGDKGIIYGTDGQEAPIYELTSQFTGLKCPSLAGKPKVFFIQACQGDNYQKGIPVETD
Sequence of Caspase8 (Q14790 385-479 limits assumed, species assumed): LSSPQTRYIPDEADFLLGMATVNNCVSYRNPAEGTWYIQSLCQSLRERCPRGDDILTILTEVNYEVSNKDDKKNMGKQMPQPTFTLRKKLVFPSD

Molecule: CC(C)C[C@H](NC(=O)[C@H](Cc1ccccc1)NC(=O)c1cnccn1)B(O)O [Bortezomib, reference compound]
- activity against Taspase1 (cleavage of p75MLL) (Taspase1 [1]): no activity

Molecule: COc1ccc(C(=O)OCc2ccc3c(c2)OCO3)cc1 [NSC23953]
- activity against Taspase1 (cleavage of p75MLL) (Taspase1 [1]): no demonstrable activity

Molecule: O=[N+]([O-])c1cccc(NCNc2cccc([N+](=O)[O-])c2)c1 [NSC47905]
- activity against Taspase1 (cleavage of p75MLL) (Taspase1 [1]): no demonstrable activity

Molecule: O=[As](O)(O)c1ccc(Cc2ccc([As](=O)(O)O)cc2)cc1 [NSC48300, [4-[(4-arsonophenyl)methyl]phenyl] arsonic acid]
- mode of inhibition (Taspase1 [2]; non-linear regression of reaction curves): non-competitive
- growth of MMTV-neu breast cancers (MMTV-neu breast cancers): consistently disrupted the growth
- sensitivity to treatment in vitro among NCI60 brain tumor cell lines (U251 cells): most sensitive
- growth of MMTV-wnt breast cancers (MMTV-wnt breast cancers): no effects
- hemoglobin levels ([3]; complete blood counts): decrease
- white blood cell counts ([3]; complete blood counts): decrease
- injection site damage ([3]; repetitive tail vein treatment): fibrotic damages of regional vessels at injection sites
- blood chemistry: LDH level [3, 6]: significant decrease
- blood chemistry: electrolytes and kidney functions [3, 6]: certain alterations
- histological examination of major organs [3, 6]: did not reveal any obvious abnormalities
- tumor growth by bioluminescent imaging (U251 xenograft): stasis of tumor growth
- specificity: Caspase8-mediated cleavage of p22Bid (Caspase8): specifically targeted Taspase1
- sensitivity compared to parental Taspase1−/− cell line [4]: increased sensitivity
- IC50 (Taspase1 [1]): ~7.5 µM
- reversible or irreversible inhibition (extended pre-incubation) (Taspase1 [1]; 5 μM, pre-incubation for extended periods of time): reversible
- lysophospholipase D activity of autotaxin (autotaxin): inhibited
- impact on Taspase1 autoproteolysis [5]: no impact

Molecule: O=C(O)Cc1ccc(Oc2ccc(CC(=O)O)cc2)cc1 [NSC74084]
- activity against Taspase1 (cleavage of p75MLL) (Taspase1 [1]): no demonstrable activity

Molecule: Cc1cc(Cc2ccc3c(c2)OCO3)ccc1OCC(=O)O [NSC352678]
- activity against Taspase1 (cleavage of p75MLL) (Taspase1 [1]): no demonstrable activity

Molecule: O=[As](O)(O)O [arsenic acid, reference compound]
- inhibition of Taspase1 by free arsenic acid (Taspase1 [1]; up to 1 mM, 5 ng rTaspase1, 30 min preincubation): no detectable inhibition

Molecule: MCA-KISQLDGVDD-DNP ({MCA}-KISQLDGVDD-{DNP}) [FRPR, reference compound]
- Km (Taspase1 [2]; read-out: apparent KM, substrate of Taspase1): 9.06 ± 2.8 µM

— PMC3325786 (Cancer Research, 2011)
